Drawing on ChEMBL document CHEMBL3608241, “Molecular docking design and one-pot expeditious synthesis of novel 2,5-diarylpyrazolo[1,5-a]pyrimidin-7-amines as anti-inflammatory agents” (2015), this text covers inhibition in vivo for 12 compounds.

Type in all cases: functional
In assay [1] the test system is Rattus norvegicus. The assay can be described thus: Antiinflammatory activity in Wistar albino rat assessed as inhibition of carrageenan-induced paw edema at 50 mg/kg, po administered 30 mins prior to carrageenan challenge measured after 1 hr by plethysmometric analysis relative to control. A digest of the protocol: (§1)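 Male Wistar albino rats, 200-250 g, housed under standard light and temperature, fasted from 12 h before and through the experiment; groups of five. Oral dosing 30 min before 0.1 ml of 1% carrageenan in 0.9% saline was injected into the left hind paw plantar region. Controls received Tween 80 only. Paw volume was read by plethysmometer at 0 h and at 1-4 h. Inhibition (%) = (Vc − Vt)/Vc × 100; mean ± SEM.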

The subject of assay [2] is Rattus norvegicus. The assay can be described thus: Antiinflammatory activity in Wistar albino rat assessed as inhibition of carrageenan-induced paw edema at 50 mg/kg, po administered 30 mins prior to carrageenan challenge measured after 4 hrs by plethysmometric analysis relative to control. A digest of the protocol: as §1
In general terms: In the carrageenan paw model, swelling and tenderness develop within hours.

The subject of assay [3] is Rattus norvegicus. Nature of the assay: Antiinflammatory activity in Wistar albino rat assessed as inhibition of carrageenan-induced paw edema at 50 mg/kg, po administered 30 mins prior to carrageenan challenge measured after 3 hrs by plethysmometric analysis relative to control. A digest of the protocol: as §1
Assay [4] concerns Rattus norvegicus. Nature of the assay: Antiinflammatory activity in Wistar albino rat assessed as inhibition of carrageenan-induced paw edema at 50 mg/kg, po administered 30 mins prior to carrageenan challenge measured after 2 hrs by plethysmometric analysis relative to control. A digest of the protocol: as §1
In assay [5] the test system is Rattus norvegicus. Nature of the assay: Antiinflammatory activity in Wistar albino rat assessed as inhibition of carrageenan-induced paw edema at 10 mg/kg, po administered 30 mins prior to carrageenan challenge measured after 2 hrs by plethysmometric analysis relative to control. A digest of the protocol: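 Male Wistar albino rats, 200-250 g, fasted 12 hr before and during the test; groups of five. Oral dosing 30 min before sub-plantar injection of 0.1 ml carrageenan (1% in 0.9% saline) into left hind paw; controls got tween 80. Paw volume read by plethysmometer at 0 hr and 1-4 hr; % inhibition = (Vc−Vt)/Vc×100 against control; mean ± SEM.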

Assay [6] deals with Rattus norvegicus. Nature of the assay: Antiinflammatory activity in Wistar albino rat assessed as inhibition of carrageenan-induced paw edema at 10 mg/kg, po administered 30 mins prior to carrageenan challenge measured after 4 hrs by plethysmometric analysis relative to control. The gist of the method:
as §1

In assay [7] the test system is Rattus norvegicus. Nature of the assay: Antiinflammatory activity in Wistar albino rat assessed as inhibition of carrageenan-induced paw edema at 10 mg/kg, po administered 30 mins prior to carrageenan challenge measured after 1 hr by plethysmometric analysis relative to control. The gist of the method: as §1
In assay [8] the test system is Rattus norvegicus. Nature of the assay: Antiinflammatory activity in Wistar albino rat assessed as inhibition of carrageenan-induced paw edema at 10 mg/kg, po administered 30 mins prior to carrageenan challenge measured after 3 hrs by plethysmometric analysis relative to control. A digest of the protocol: as §1

In the case of `Cc1ccc(-c2cc3nc(-c4ccccc4)cc(N)n3n2)cc1`, the inhibition in vivo at 50 mg/kg with Rattus norvegicus [1] came out at 26.9%; in the assay on Rattus norvegicus [2] it was 34.5%; in the assay with Rattus norvegicus [3], 34.1%; in the assay on Rattus norvegicus [4] it was 17.5%.
For `Cc1ccc(-c2cc3nc(-c4ccc(Br)cc4)cc(N)n3n2)cc1`, the inhibition in vivo at 50 mg/kg with Rattus norvegicus [1] worked out at 71.2%; in the assay on Rattus norvegicus [2], 66.7%; in the assay on Rattus norvegicus [3], 56.1%; in the assay with Rattus norvegicus [4], 56.2%.
In the same order, the values of `Nc1cc(-c2ccc(Br)cc2)nc2cc(-c3ccccc3)nn12` are 65.4%, 66.7%, 56.1% and 63.8%.
Take `Cc1ccc(-c2cc(N)n3nc(-c4ccccc4)cc3n2)cc1`: the inhibition in vivo at 50 mg/kg in the assay with Rattus norvegicus [1] was 28.8%; with Rattus norvegicus [2], 54.8%; in the assay on Rattus norvegicus [3], 31.7%; in the assay with Rattus norvegicus [4], 37.5%.
With `Nc1cc(-c2ccc(Cl)cc2)nc2cc(-c3ccccc3)nn12`, the inhibition in vivo at 50 mg/kg was determined as 21.1% in the assay with Rattus norvegicus [1], 51.2% in the assay with Rattus norvegicus [2], 28% with Rattus norvegicus [3] and 13.8% in the assay on Rattus norvegicus [4].
As for `Cc1ccc(-c2cc3nc(-c4ccc(F)cc4)cc(N)n3n2)cc1`, the inhibition in vivo at 50 mg/kg in the assay with Rattus norvegicus [1] was determined as 28.8%; in the assay on Rattus norvegicus [2], 64.3%; in the assay on Rattus norvegicus [3] it was 26.8%; in the assay with Rattus norvegicus [4], 65%.
On to `Cc1ccc(-c2cc(N)n3nc(-c4ccc(Cl)cc4)cc3n2)cc1`, for which the inhibition in vivo at 50 mg/kg in the assay with Rattus norvegicus [1] turned out to be 57.7%; in the assay on Rattus norvegicus [2], 81%; in the assay with Rattus norvegicus [3], 69.5%; in the assay on Rattus norvegicus [4], 75%.
The corresponding values for `Cc1ccc(-c2cc3nc(-c4ccc(Cl)cc4)cc(N)n3n2)cc1` are 59.6%, 67.8%, 64.6% and 67.5%.
In the same order, the values of `Nc1cc(-c2ccc(Br)cc2)nc2cc(-c3ccc(Cl)cc3)nn12` are 59.6%, 76.2%, 70.7% and 60%.
On to `Nc1cc(-c2ccc(Cl)cc2)nc2cc(-c3ccc(Br)cc3)nn12`, for which the inhibition in vivo at 50 mg/kg in the assay with Rattus norvegicus [1] came to 13.5%; in the assay with Rattus norvegicus [2] it was 65.5%; in the assay with Rattus norvegicus [3], 56.1%; with Rattus norvegicus [4] it was 72.5%.
For `Cc1ccc(-c2cc(N)n3nc(-c4ccc(Br)cc4)cc3n2)cc1`, the inhibition in vivo at 50 mg/kg with Rattus norvegicus [1] came to 67.3%; in the assay on Rattus norvegicus [2], 64.3%; in the assay with Rattus norvegicus [3], 73.2%; in the assay on Rattus norvegicus [4] it was 76.2%.
With `COc1ccc2c(c1)c(CC(=O)O)c(C)n2C(=O)c1ccc(Cl)cc1` [INDOMETHACIN], the inhibition in vivo at 10 mg/kg in the assay with Rattus norvegicus [5] came to 80%; with Rattus norvegicus [6], 84.5%; with Rattus norvegicus [7] it was 73.1%; with Rattus norvegicus [8], 82.9%.

The inhibition in vivo is the percentage by which the read-out fell short of the control.
